{"data": "Published values pooled from the literature", "cell line": "HeLa", "read-out": "cell growth or viability", "method": "MTT", "note": "Lines come from different studies, so protocols differ."}
{"SMILES": "COC(=O)COc1c(Cc2cc(C(C)(C)CC(C)(C)C)cc(-n3nc4ccccc4n3)c2OCC(=O)OC)cc(C(C)(C)CC(C)(C)C)cc1-n1nc2ccccc2n1", "endpoint": "GI50", "value": "8.12 µM"}
{"SMILES": "O=C(CCc1ccccc1)Nc1cc(-c2ccnc(N3CCC(O)CC3)c2)ccn1", "conditions": "5 µM", "endpoint": "inhibition", "value": "82.9%"}
{"SMILES": "O=C(Nc1cccc([N+](=O)[O-])c1)c1cccs1", "endpoint": "IC50", "value": "282 µM"}
{"SMILES": "Cc1cccc(/C=C/C(=O)Nc2cc(-c3ccnc(N4CCOCC4)c3)ccn2)c1", "conditions": "5 µM", "endpoint": "inhibition", "value": "72%"}
{"SMILES": "[NH2][Pt]([NH2])([Cl])[Cl]", "conditions": "72 h", "endpoint": "IC50", "value": "6.8 µM"}
{"SMILES": "O=C(C=Cc1ccccc1)Nc1cc(-c2ccnc(N3CCC(O)CC3)c2)ccn1", "conditions": "72 h", "endpoint": "IC50", "value": "0.0741 µM"}
{"SMILES": "COc1ccc(COC[C@@](O)(CNCc2ccccc2)[C@@H]2CC[C@@H](C)C[C@H]2OCc2ccc(OC)cc2)cc1", "conditions": "30 µM, 72 h", "endpoint": "inhibition", "value": "97.4%"}
{"SMILES": "COc1cccc2c1C(=O)c1c(O)c3c(c(O)c1C2=O)C[C@@](O)(C(=O)CO)C[C@@H]3O[C@H]1C[C@H](N)[C@H](O)[C@H](C)O1", "endpoint": "GI50", "value": "4.21 µM"}
{"SMILES": "C[C@H](CCC(=O)O)[C@H]1CC[C@H]2[C@@H]3CC[C@@H]4C[C@H](O)CC[C@]4(C)[C@H]3CC[C@]12C", "conditions": "72 h", "endpoint": "IC50", "value": "56 µM"}
{"SMILES": "O=C(Nc1cccc([N+](=O)[O-])c1)c1ccco1", "endpoint": "IC50", "value": "637 µM"}
{"SMILES": "C=C(COCc1ccc(F)cc1)[C@@H]1CC[C@@H](C)C[C@H]1OCc1ccc(F)cc1", "conditions": "10 µM, 72 h", "endpoint": "inhibition", "value": "32.8%"}
{"SMILES": "O=C(C=Cc1ccc(F)cc1)Nc1cc(-c2ccnc(N3CCC(O)CC3)c2)ccn1", "conditions": "5 µM", "endpoint": "inhibition", "value": "67.2%"}
{"SMILES": "C=C(COCc1ccc(OC)cc1)[C@@H]1CC[C@@H](C)C[C@H]1OCc1ccc(OC)cc1", "conditions": "30 µM, 72 h", "endpoint": "inhibition", "value": "60.6%"}
{"SMILES": "Cc1cc(NC(=O)C=Cc2ccccc2)cc(-c2ccnc(N3CCOCC3)c2)c1", "conditions": "5 µM", "endpoint": "inhibition", "value": "16.2%"}
{"SMILES": "COc1ccc(COC[C@@](O)(CNCc2ccc(F)cc2)[C@@H]2CC[C@@H](C)C[C@H]2OCc2ccc(OC)cc2)cc1", "conditions": "30 µM, 72 h", "endpoint": "inhibition", "value": "99.1%"}
{"SMILES": "O=c1c(C=NNC(=S)Nc2ccccc2)coc2ccccc12", "conditions": "48 h", "endpoint": "IC50", "value": "91.9 µM"}
{"SMILES": "O=C(C=Cc1ccccc1)Nc1cccc(-c2ccnc(N3CCC(CO)CC3)c2)c1", "conditions": "5 µM", "endpoint": "inhibition", "value": "73.1%"}
{"SMILES": "C[C@@H]1CC[C@@H]([C@@](C)(O)Cn2cnc3ccccc32)[C@H](OCc2ccccc2)C1", "conditions": "30 µM, 72 h", "endpoint": "inhibition", "value": "86.3%"}
